Bioassay records as filed in PubChem BioAssay.
Hits are enriched below; roughly 3.6% of the tested compounds scored in any of these assays.
Phagocyt inh: inhibitors of macrophage phagocytosis, primary screen, imaging, J774A.1 cells, IgG beads; actives 0.07% (n = 110,000); inhibition, % at 5 µM; J774A.1 macrophage IgG-bead phagocytosis;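 active = inhibition above the mean of the plate negative controls plus 5 SD, cut at about 13% in these data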;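 also: phagocytic index as fraction of beads internalized from green versus red external bead signal; plate controls were DMSO negative control for no effect and cytochalasin-D positive control for full effect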
Measles CPE: compounds protecting cells from measles virus cytopathic effect, primary screen, measles RdRp inhibitor project, single point, MLSMR library, absorbance. Measles virus-infected cells, CPE protection. protection (pct of control), % at 4 µM. actives 1.5% (n = 140,000). AID 841, 2007; in the data active = protection mostly above about 24%, no sharp cut-off; inactive = mostly below about 26%
Yeast growth inh: growth inhibitors of yeast BB579 in restrictive medium, primary screen, yeast lifespan-shortening project, S. cerevisiae | OD615, 48 h | inhibition, % at 10 µM | actives 0.51% (n = 140,000) | AID 804, 2007;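 active = inhibition above a set limit, 3 SD over the mean compound inhibition, cut at about 44% in these data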
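System: DeaD yeast strain BB579; buffer or medium: CSMM-D dextrose restrictive medium; technique: OD at 615 nm; schedule: 4 h cell preincubation, 48 h compound exposure, 30 °C humidified; doses: single 10 µM dose; controls: amphotericin B 10 µg/mL, positive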
RAM network inh: inhibitors of the yeast RAM network, primary screen, dse1pr::URA3 reporter, 5-FOA selection. S. cerevisiae dse1pr::URA3 reporter, 5-FOA growth OD615, 2 d; analog-sensitive cbk1-as2 kinase mutant strain. actives 1.8% (n = 190,000). inhibition, % at 50 µM;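 active = inhibition above a set limit, 3 SD over mean compound inhibition, cut at about 8.4% in these data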;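 also: 0% = DMSO-only wells with no growth and 100% = 10 µM 1-NA-PP1 full growth; inhibition rescues growth on 5-FOA so higher OD means more RAM inhibition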
Yeast lifespan up: compounds extending yeast replicative lifespan, primary screen, S. cerevisiae, OD615; actives 0.68% (n = 130,000); inhibition of the nicotinamide effect, % at 10 µM; S. cerevisiae growth with nicotinamide; deaD strain in restrictive glucose medium; AID 775, 2007;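 active = inhibition above a set limit, placed 3 SD over the median of all compounds, cut at about 26% in these data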;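 also: 0% = nicotinamide-treated wells and 100% = cells grown without nicotinamide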
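System: DeaD-strain S. cerevisiae / Buffer or medium: CSMM-D, restrictive glucose (dextrose) synthetic minimal medium / Probe or stimulus: nicotinamide, 1.5 mM, co-present with compound / Compound: one concentration, 10 µM, DMSO 0.25% / Incubation: 48 h compound exposure at 30 °C, humidified / Technique: optical density (absorbance) at 615 nm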
* hit, by the source's call; . = no result given; [ ] = dose if it differs, or a comment.

SMILES	Phagocyt inh	Measles CPE	Yeast growth inh	RAM network inh	Yeast lifespan up
C=CCOc1ccc(CNCCc2ccc(S(N)(=O)=O)cc2)cc1	.	.	.	0	.
CCOC(=O)c1c(-c2ccc(OC)cc2)cn2ccccc12	.	.	.	3	.
O=c1cc(-c2ccccc2)nc(SCc2ccccc2F)[nH]1	.	.	.	9.3*	.
CCCCOC(=O)c1ccc(NC(=S)NC(=O)c2c(Cl)cnn2CC)cc1	.	18	-41	8	-8
O=C(OCc1ccccc1)/C(=C/c1cccc2ccccc12)NC(=O)c1ccccc1	2	42	-5	3	-8
O=C(/C=C/c1cccc(Cl)c1)c1nc2ccccc2[nH]1	.	58*	-42	1	-16
CC(/C=C1\N=C(SCc2ccccc2Cl)SC1=O)=C\c1ccccc1	.	11	-60	10*	3
CCCCCCCCOC(=O)CCc1c(C)[nH]c(=S)[nH]c1=O	.	3	-42	8.8*	-9
COc1ccc(OC)c(NS(=O)(=O)c2ccc(Cl)nc2)c1	-1	32*	8	1	2
Cc1cc(Cl)ccc1N=c1ssnc1Cl	-1	10	63*	2	-13
Cc1cc(-n2nnc3ccccc32)nc2ccccc12	3	31*	-20	7	-5
CCCCn1c(Nc2ccccc2)nc2ccccc21	0	1	-54	2	1
COc1cc(C(=O)NCCC(C)C)ccc1OCc1ccc(Cl)cc1Cl	-5	4	-35	9.8*	5
Cc1cc(N2CCN(c3ccccc3Cl)CC2)n2cc(-c3ccccc3)nc2n1	0	30*	-37	-1	2
CCCCCC(=O)N1CCN(CCN=CC2=C(O)CC(c3ccc(OC)cc3)CC2=O)CC1 (stereo not given)	0	10	-3	1	8
O=C(COc1ccc(S(=O)(=O)NC2CCCCC2)cc1Cl)NCC1CCCO1 (stereo not given)	1	6	-9	-1	-10
CCOC(=O)c1ccc(COC(=O)CNS(=O)(=O)c2ccccc2)cc1	.	.	.	0	.
CCOC(=O)c1sc(NC(=O)C2CCC2)cc1C	.	.	.	0	.
C=CCOC(=O)C1=C[C@@H](c2ccc3c(c2)OCO3)C[C@@H](OCc2ccc(CO)cc2)O1	.	.	.	5	.
O=[N+]([O-])c1ccccc1N/N=C\c1ccccc1Cl	-1	28	-46	1	-2
Cc1cccc(/C=N\Nc2cn[nH]c(=O)c2Cl)c1	.	8	-48	9.8*	-23
CCCCCCc1cc2cc(S(=O)(=O)c3ccc(F)c(Cl)c3)c(=O)oc2cc1O	-11	13	-20	4	7
O=C1OCC(CO)(CO)N=C1NNc1ccc(Cl)c(Cl)c1	.	8	98*	-1	-19
COc1cccc(OCCn2cccc2/C=C2/C(=N)N3OC(C)=CC3=NC2=O)c1	.	.	.	11*	.
O=C(Nc1ccccc1)C1=C[C@H](c2ccc3c(c2)OCO3)C[C@H](OCc2ccc(CO)cc2)O1	.	.	.	9.4*	.
SMILES	Phagocyt inh	Measles CPE	Yeast growth inh	RAM network inh	Yeast lifespan up
O=C1c2cccc3c(Cl)ccc(c23)C(=O)N1O	.	8	82*	0	-10
CCN(CC)S(=O)(=O)c1ccc(N2CCOCC2)c(NC(=O)c2cnccn2)c1	-3	6	-25	0	2
Cc1ccc(O)c(-c2cc(-c3ccccc3F)[nH]n2)c1	.	16	-47	3	-9
CCN1C(=O)/C(=C2/C(=O)N3c4c(cc(OC(C)=O)cc42)C(C)=CC3(C)C)SC1=S	-5	3	-29	8.7*	3
Cc1cc(C(F)(F)F)nc(-n2cc(-c3ccccc3)nn2)n1	.	.	.	-1	.
NS(=O)(=O)c1ccc(NC(=S)Nc2ccc(F)c(F)c2)cc1	-2	18	-23	1	4
CCOC(=O)C1C(=O)C=C(/C=C/c2ccc(N(C)C)cc2)CC1c1ccccc1 (stereo not given)	-8	15	-3	3	4
COCCn1c(SC(C)C(=O)Nc2ncc(Cl)cc2Cl)nc2ccccc21 (stereo not given)	0	53*	-24	1	-5
CCOC(=O)C1CN(S(C)(=O)=O)c2cc(CC(=O)OC)ccc2O1 (stereo not given)	.	.	.	0	.
CCCSc1ncc(Cl)c(C(=O)Nc2ccc(S(=O)(=O)N3CC(C)OC(C)C3)cc2)n1 (stereo not given)	0	6	-18	2	-17
CCOC(=O)Cc1csc(NC(=S)NC(=O)c2ccccc2)n1	.	4	-31	3	-3
O=Cc1cc2ccccc2nc1SCc1ccc(Cl)c(Cl)c1	-3	4	-70	8.6*	17
CCOc1ccc(S(=O)(=O)Nc2cc(C)ccn2)c2ccccc12	-1	47*	-65	5	-6
Cc1ccc(S(=O)(=O)N(C)CC(O)Cn2c3ccccc3c3ccccc32)cc1 (stereo not given)	0	39*	-27	8.6*	-3
O=C(CCCN1C(=O)/C(=C\c2cccs2)SC1=S)NNC(=O)c1cccnc1	.	.	.	4	.
CCC(C(=O)OCC(=O)Nc1ccc(Cl)c(S(=O)(=O)N(C)C)c1)c1ccccc1 (stereo not given)	-6	4	6	10*	0
CCCCCCCCCOC(=O)C(CC(=O)O)N1CCOCC1 (stereo not given)	0	12	-41	2	29*
C=CCn1c(SCC(=O)c2cc(C)n(CCOC)c2C)nc2sc(C)c(C)c2c1=O	0	42*	-20	6	-16
CCN(CC)CCCNC(=O)c1cc2c(=O)n(C)c3ccccc3c2n1C	0	4	10	-1	-13
CCCCc1nnc(NC(=O)C(=O)OCC)s1	.	.	.	-1	.
C#CCSc1nc(Cc2ccc(Cl)cc2)nc2ccccc12	.	27	-43	8.6*	1
COc1ccc(-n2c(SCc3ccc([N+](=O)[O-])cc3)nnc2-c2ccc(C)cc2)cc1	-8	17	-46	2	-1
COn1c(SC2CCCCC2)nc2ccccc2c1=O	-1	0	-21	0	46*
NC(=O)c1ccc(-n2nnnc2SCC(=O)Nc2ccc(N3CCOCC3)c(Cl)c2)cc1	0	32*	-53	3	-12
CCOC(=O)c1cc(C#N)c(SCc2ccc(C#N)cc2)nc1C	.	10	-14	10*	-10
COCCOC(=O)c1c(C)oc2ccc(OC(=O)c3ccc4c(c3)OCO4)cc12	0	10	-37	10*	-12
O=C(CSCc1cccc(CSCC(=O)Nc2ccc3ccccc3c2)n1)Nc1ccc2ccccc2c1	2	17	-67	7	-6
Cc1nn(-c2ccccc2)c(N)c1N=Nc1ccc(Cl)cc1	4	9	14	10*	-9
CCC1(C(=O)OC)NC(c2ccco2)C2C(=O)N(c3ccc(F)cc3)C(=O)C21 (stereo not given)	.	.	.	0	.
CCn1cc(Cl)c(C(=O)N2N=C3/C(=C/c4cccs4)CCCC3C2c2cccs2)n1 (stereo not given)	.	1	-53	10*	.
